Source: ChEMBL document CHEMBL1641559, “Facile synthesis and biological evaluation of 3,3-diphenylpropanoyl piperazines as T-type calcium channel blockers” (Bioorg Med Chem Lett, 2011)

The molecules below were run against T1, Voltage-dependent T-type calcium channel subunit alpha-1G (Homo sapiens, UniProt O43497) (assay: Inhibition of T-type alpha1G calcium channel expressed in HEK293 cells by whole-cell patch-clamp method).
T1 sequence (O43497 whole entry): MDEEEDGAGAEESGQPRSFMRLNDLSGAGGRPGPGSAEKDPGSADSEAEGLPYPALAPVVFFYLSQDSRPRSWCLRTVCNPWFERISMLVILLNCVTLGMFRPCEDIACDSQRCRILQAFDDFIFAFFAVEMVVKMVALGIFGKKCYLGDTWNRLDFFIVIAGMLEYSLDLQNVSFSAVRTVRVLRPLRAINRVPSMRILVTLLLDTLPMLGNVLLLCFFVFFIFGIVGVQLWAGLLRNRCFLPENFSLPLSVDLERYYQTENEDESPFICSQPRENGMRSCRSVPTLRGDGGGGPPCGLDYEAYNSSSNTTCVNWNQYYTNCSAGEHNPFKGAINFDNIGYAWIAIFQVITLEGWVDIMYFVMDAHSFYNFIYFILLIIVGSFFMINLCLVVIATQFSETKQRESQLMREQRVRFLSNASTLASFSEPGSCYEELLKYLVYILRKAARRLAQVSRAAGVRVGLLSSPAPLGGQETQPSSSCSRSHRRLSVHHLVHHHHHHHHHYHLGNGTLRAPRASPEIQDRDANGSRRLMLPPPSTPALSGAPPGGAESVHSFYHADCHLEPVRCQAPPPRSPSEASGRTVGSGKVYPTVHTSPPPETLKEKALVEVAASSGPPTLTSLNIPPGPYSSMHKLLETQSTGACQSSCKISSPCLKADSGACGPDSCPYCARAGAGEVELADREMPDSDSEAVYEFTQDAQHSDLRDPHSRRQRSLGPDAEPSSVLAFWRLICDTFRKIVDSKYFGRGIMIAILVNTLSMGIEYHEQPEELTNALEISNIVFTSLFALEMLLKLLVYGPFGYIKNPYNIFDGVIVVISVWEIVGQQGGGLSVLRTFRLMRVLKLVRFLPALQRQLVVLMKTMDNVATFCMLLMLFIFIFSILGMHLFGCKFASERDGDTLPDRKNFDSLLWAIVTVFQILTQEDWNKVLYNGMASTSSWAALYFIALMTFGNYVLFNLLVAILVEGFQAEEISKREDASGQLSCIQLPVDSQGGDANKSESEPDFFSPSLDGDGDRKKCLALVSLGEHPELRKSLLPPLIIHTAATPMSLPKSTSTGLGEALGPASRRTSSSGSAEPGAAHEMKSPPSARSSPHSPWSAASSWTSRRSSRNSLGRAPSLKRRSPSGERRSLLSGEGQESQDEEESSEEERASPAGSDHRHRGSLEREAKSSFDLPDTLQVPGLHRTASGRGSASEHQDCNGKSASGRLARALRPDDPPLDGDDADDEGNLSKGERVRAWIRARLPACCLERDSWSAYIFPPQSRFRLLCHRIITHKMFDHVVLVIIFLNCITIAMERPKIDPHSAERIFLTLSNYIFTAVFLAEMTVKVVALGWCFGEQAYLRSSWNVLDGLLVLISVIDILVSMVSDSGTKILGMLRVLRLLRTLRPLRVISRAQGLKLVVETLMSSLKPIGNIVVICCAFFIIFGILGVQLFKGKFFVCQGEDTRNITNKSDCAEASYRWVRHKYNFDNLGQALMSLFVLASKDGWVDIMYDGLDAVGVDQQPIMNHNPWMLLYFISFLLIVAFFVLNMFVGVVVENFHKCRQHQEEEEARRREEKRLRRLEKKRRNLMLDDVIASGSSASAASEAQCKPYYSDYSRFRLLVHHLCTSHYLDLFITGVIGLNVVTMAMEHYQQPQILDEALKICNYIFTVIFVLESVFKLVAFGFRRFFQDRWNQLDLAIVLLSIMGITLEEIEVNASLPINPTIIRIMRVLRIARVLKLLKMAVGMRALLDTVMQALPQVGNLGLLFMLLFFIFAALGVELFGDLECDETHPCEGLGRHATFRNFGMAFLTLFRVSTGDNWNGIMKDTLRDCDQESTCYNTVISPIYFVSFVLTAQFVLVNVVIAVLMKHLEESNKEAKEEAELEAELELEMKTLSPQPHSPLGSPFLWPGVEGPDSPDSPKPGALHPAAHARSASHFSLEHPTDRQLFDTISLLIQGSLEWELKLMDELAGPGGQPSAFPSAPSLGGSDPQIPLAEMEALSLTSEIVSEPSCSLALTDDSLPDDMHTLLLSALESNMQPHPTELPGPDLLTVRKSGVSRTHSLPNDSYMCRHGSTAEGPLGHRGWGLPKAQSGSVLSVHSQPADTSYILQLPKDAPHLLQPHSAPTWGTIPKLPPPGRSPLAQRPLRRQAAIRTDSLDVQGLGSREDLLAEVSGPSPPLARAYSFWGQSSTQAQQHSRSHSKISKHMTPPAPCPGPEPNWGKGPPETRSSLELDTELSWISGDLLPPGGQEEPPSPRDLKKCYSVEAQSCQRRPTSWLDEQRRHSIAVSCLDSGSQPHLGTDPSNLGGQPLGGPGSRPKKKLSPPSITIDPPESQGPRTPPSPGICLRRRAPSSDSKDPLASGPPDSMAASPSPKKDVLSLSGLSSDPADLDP

SMILES | IC50
COC(=O)c1coc(CN2CCN(C(=O)CC(c3ccccc3)c3ccc(C(F)(F)F)cc3)CC2)n1 (centres undefined) | 17000 nM
COC(=O)c1coc(CN2CCN(C(=O)CC(c3ccc(F)cc3)c3ccc(C(F)(F)F)cc3)CC2)n1 (centres undefined) | 1730 nM
COC(=O)c1coc(CN2CCN(C(=O)CC(c3ccc(F)cc3)c3ccc(Cl)cc3)CC2)n1 (centres undefined) | 8800 nM
COC(=O)c1coc(CN2CCN(C(=O)CC(c3ccccc3)c3ccc(Br)cc3)CC2)n1 (centres undefined) | 21100 nM
Cc1ccc2nc(CN3CCN(C(=O)CC(c4ccccc4)c4ccc(F)cc4)CC3)oc2c1 (centres undefined) | 1290 nM
COc1ccc(C(CC(=O)N2CCN(Cc3nc4ccc(C)cc4o3)CC2)c2ccccc2)cc1 (centres undefined) | 2480 nM
COC(=O)c1coc(CN2CCN(C(=O)CC(c3ccc(F)cc3)c3ccc(Br)cc3)CC2)n1 (centres undefined) | 830 nM

The molecules below were run against T1, Voltage-dependent T-type calcium channel subunit alpha-1G (assay: Inhibition of T-type alpha1G calcium channel).
Procedure, shortened: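 HEK293 cells stably expressing α1G and Kir2.1 were seeded at 4 × 10⁴ cells/well and used the next day. They were loaded with 5 µM fluo3/AM and 0.001% Pluronic F-127 for 60 min at room temperature in Hepes buffer (pH 7.4). Channels were activated by 70 mM KCl depolarization in buffer containing 10 mM CaCl₂, and the rise in intracellular Ca²⁺ was read by fluorescence (FDSS6000).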

SMILES | Kd
O=c1[nH]c2ccccc2n1C1CCN(CCCC(c2ccc(F)cc2)c2ccc(F)cc2)CC1 [PIMOZIDE] | 40 nM

These molecules were tested against Voltage-gated inwardly rectifying potassium channel KCNH2 (Homo sapiens, UniProt Q12809) (assay: Inhibition of human hERG).
Chain of Voltage-gated inwardly rectifying potassium channel KCNH2 (Q12809 whole entry): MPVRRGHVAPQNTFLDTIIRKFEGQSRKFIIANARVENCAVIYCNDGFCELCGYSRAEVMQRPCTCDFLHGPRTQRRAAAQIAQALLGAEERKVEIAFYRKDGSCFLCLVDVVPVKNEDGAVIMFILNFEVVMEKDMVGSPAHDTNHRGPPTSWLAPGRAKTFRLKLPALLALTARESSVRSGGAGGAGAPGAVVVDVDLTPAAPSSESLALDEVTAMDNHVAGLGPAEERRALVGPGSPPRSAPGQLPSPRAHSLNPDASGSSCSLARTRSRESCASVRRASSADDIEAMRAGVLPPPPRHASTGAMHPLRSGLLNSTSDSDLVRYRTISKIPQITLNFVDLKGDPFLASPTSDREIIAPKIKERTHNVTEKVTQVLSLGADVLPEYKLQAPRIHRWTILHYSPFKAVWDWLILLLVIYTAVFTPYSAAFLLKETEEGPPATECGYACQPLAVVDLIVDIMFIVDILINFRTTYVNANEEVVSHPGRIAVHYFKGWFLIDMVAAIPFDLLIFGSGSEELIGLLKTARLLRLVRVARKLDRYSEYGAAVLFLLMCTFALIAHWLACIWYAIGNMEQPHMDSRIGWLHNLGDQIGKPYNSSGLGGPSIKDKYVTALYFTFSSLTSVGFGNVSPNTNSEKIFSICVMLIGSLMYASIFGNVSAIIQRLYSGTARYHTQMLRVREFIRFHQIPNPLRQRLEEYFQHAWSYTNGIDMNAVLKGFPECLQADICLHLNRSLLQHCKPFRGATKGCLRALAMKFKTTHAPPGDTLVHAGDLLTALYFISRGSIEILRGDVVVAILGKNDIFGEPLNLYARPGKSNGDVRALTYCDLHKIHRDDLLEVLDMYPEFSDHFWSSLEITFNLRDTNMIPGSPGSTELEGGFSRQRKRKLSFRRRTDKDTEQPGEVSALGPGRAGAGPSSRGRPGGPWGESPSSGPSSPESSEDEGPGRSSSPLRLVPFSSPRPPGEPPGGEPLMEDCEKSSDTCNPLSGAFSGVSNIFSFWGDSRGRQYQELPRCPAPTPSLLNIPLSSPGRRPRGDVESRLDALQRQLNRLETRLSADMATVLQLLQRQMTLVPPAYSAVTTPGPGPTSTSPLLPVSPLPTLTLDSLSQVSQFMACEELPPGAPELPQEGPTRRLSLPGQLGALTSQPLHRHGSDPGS

SMILES | IC50
COC(=O)c1coc(CN2CCN(C(=O)CC(c3ccc(F)cc3)c3ccc(Br)cc3)CC2)n1 (centres undefined) | 2230 nM

What follows are molecules tested against T1, Voltage-dependent T-type calcium channel subunit alpha-1G (assay: Inhibition of T-type alpha1G calcium channel expressed in HEK293 cells assessed as Kcl-induced depolarization at 10 uM).
Format: cell-based
Procedure, shortened: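 HEK293 cells stably expressing alpha1G plus Kir2.1, grown in DMEM/10% FBS with penicillin, streptomycin, geneticin and puromycin at 37 °C, 5% CO2; seeded 4 × 10^4 cells/well, used next day. Loaded 60 min at room temperature with 5 µM fluo3/AM and 0.001% Pluronic F-127 in Hepes buffer (pH 7.4). Channels activated by 70 mM KCl with 10 mM CaCl2; rise in intracellular Ca2+ read by FDSS6000 fluorescence.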

SMILES | inhibition
COC(=O)c1coc(CN2CCN(C(=O)CC(c3ccccc3)c3ccc(C(F)(F)F)cc3)CC2)n1 (centres undefined) | 60.4%
COC(=O)c1coc(CN2CCN(C(=O)CC(c3ccc(F)cc3)c3ccc(F)cc3)CC2)n1 | 33.5%
Cc1ccc2nc(CN3CCN(C(=O)CC(c4ccc(F)cc4)c4ccc(Br)cc4)CC3)oc2c1 (centres undefined) | 11.2%
COC(=O)c1coc(CN2CCN(C(=O)CC(c3ccc(F)cc3)c3ccc(C(F)(F)F)cc3)CC2)n1 (centres undefined) | 51.8%
COC(=O)c1coc(CN2CCN(C(=O)CC(c3ccc(OC)cc3)c3cccc(F)c3)CC2)n1 (centres undefined) | 25.5%
O=C(CC(c1ccc(Br)cc1)c1cccc(F)c1)N1CCN(Cc2nc(CO)co2)CC1 (centres undefined) | 21.3%
COc1ccc(C(CC(=O)N2CCN(Cc3nc(C(=O)N4CCOCC4)co3)CC2)c2cccc(F)c2)cc1 (centres undefined) | 19.7%
COc1ccc(C(CC(=O)N2CCN(Cc3nc4ccc(C)cc4o3)CC2)c2ccc(F)cc2)cc1 (centres undefined) | 23.3%
Cc1ccc2nc(CN3CCN(C(=O)CC(c4ccc(F)cc4)c4ccc(Cl)cc4)CC3)oc2c1 (centres undefined) | 15.5%
O=C(CC(c1ccc(C(F)(F)F)cc1)c1cccc(F)c1)N1CCN(Cc2nc(C(=O)N3CCOCC3)co2)CC1 (centres undefined) | 53.4%
COC(=O)c1coc(CN2CCN(C(=O)CC(c3ccc(C(F)(F)F)cc3)c3cccc(F)c3)CC2)n1 (centres undefined) | 57.6%
COC(=O)c1coc(CN2CCN(C(=O)CC(c3ccc(Br)cc3)c3cccc(F)c3)CC2)n1 (centres undefined) | 36.6%
Cc1ccc2nc(CN3CCN(C(=O)CC(c4ccccc4)c4ccc(Br)cc4)CC3)oc2c1 (centres undefined) | 13.6%
COC(=O)c1coc(CN2CCN(C(=O)CC(c3ccc(F)cc3)c3ccc(Cl)cc3)CC2)n1 (centres undefined) | 45.1%
Cc1ccc2nc(CN3CCN(C(=O)CC(c4ccc(Br)cc4)c4cccc(F)c4)CC3)oc2c1 (centres undefined) | 18%
COC(=O)c1coc(CN2CCN(C(=O)CC(c3ccccc3)c3ccc(Cl)cc3)CC2)n1 (centres undefined) | 35%
COC(=O)c1coc(CN2CCN(C(=O)CC(c3ccccc3)c3ccc(Br)cc3)CC2)n1 (centres undefined) | 42.8%
Cc1ccc2nc(CN3CCN(C(=O)CC(c4ccccc4)c4ccc(C(F)(F)F)cc4)CC3)oc2c1 (centres undefined) | 22.4%
O=C(CC(c1ccc(F)cc1)c1cccc(F)c1)N1CCN(Cc2nc(CO)co2)CC1 (centres undefined) | 13.7%
COc1ccc(C(CC(=O)N2CCN(Cc3nc(CO)co3)CC2)c2cccc(F)c2)cc1 (centres undefined) | 4.9%
COc1ccc(C(CC(=O)N2CCN(Cc3nc(C(=O)O)co3)CC2)c2ccc(F)cc2)cc1 (centres undefined) | 7.68%
Cc1ccc2nc(CN3CCN(C(=O)CC(c4ccccc4)c4ccc(F)cc4)CC3)oc2c1 (centres undefined) | 42.7%
O=C(CC(c1ccc(Br)cc1)c1cccc(F)c1)N1CCN(Cc2nc(C(=O)N3CCOCC3)co2)CC1 (centres undefined) | 44.6%

SMILES | inhibition
O=C(CC(c1ccc(F)cc1)c1cccc(F)c1)N1CCN(Cc2nc(C(=O)N3CCOCC3)co2)CC1 (centres undefined) | 36.9%
COC(=O)c1coc(CN2CCN(C(=O)CC(c3ccc(Cl)cc3)c3cccc(F)c3)CC2)n1 (centres undefined) | 24.5%
COC(=O)c1coc(CN2CCN(C(=O)CC(c3ccc(F)cc3)c3cccc(F)c3)CC2)n1 (centres undefined) | 44.5%
O=C(O)c1coc(CN2CCN(C(=O)CC(c3ccc(F)cc3)c3ccc(F)cc3)CC2)n1 | 3.84%
O=C(O)c1coc(CN2CCN(C(=O)CC(c3ccc(F)cc3)c3ccc(Br)cc3)CC2)n1 (centres undefined) | 5.42%
Cc1ccc2nc(CN3CCN(C(=O)CC(c4ccccc4)c4ccc(Cl)cc4)CC3)oc2c1 (centres undefined) | 25.9%
COc1ccc(C(CC(=O)N2CCN(Cc3nc4ccc(C)cc4o3)CC2)c2ccccc2)cc1 (centres undefined) | 63.5%
O=C(O)c1coc(CN2CCN(C(=O)CC(c3ccc(F)cc3)c3ccc(Cl)cc3)CC2)n1 (centres undefined) | 3.62%
COC(=O)c1coc(CN2CCN(C(=O)CC(c3ccc(F)cc3)c3ccc(Br)cc3)CC2)n1 (centres undefined) | 42.1%
COC(=O)c1coc(CN2CCN(C(=O)CC(c3ccc(F)cc3)c3ccc(OC)cc3)CC2)n1 (centres undefined) | 24.5%
O=C(CC(c1ccc(Cl)cc1)c1cccc(F)c1)N1CCN(Cc2nc(C(=O)N3CCOCC3)co2)CC1 (centres undefined) | 48.6%
O=C(CC(c1ccc(C(F)(F)F)cc1)c1cccc(F)c1)N1CCN(Cc2nc(CO)co2)CC1 (centres undefined) | 19.2%
Cc1ccc2nc(CN3CCN(C(=O)CC(c4ccc(F)cc4)c4ccc(C(F)(F)F)cc4)CC3)oc2c1 (centres undefined) | 9.84%
COC(=O)c1coc(CN2CCN(C(=O)CC(c3ccccc3)c3ccc(OC)cc3)CC2)n1 (centres undefined) | 22.8%
Cc1ccc2nc(CN3CCN(C(=O)CC(c4ccc(Cl)cc4)c4cccc(F)c4)CC3)oc2c1 (centres undefined) | 32.2%
O=C(CC(c1ccc(Cl)cc1)c1cccc(F)c1)N1CCN(Cc2nc(CO)co2)CC1 (centres undefined) | 19.2%
Cc1ccc2nc(CN3CCN(C(=O)CC(c4ccc(C(F)(F)F)cc4)c4cccc(F)c4)CC3)oc2c1 (centres undefined) | 26.4%
COC(=O)c1coc(CN2CCN(C(=O)CC(c3ccccc3)c3ccc(F)cc3)CC2)n1 (centres undefined) | 27.7%
Cc1ccc2nc(CN3CCN(C(=O)CC(c4ccc(F)cc4)c4ccc(F)cc4)CC3)oc2c1 | 30.9%
O=C(O)c1coc(CN2CCN(C(=O)CC(c3ccc(F)cc3)c3ccc(C(F)(F)F)cc3)CC2)n1 (centres undefined) | 3.62%
COc1ccc(C(CC(=O)N2CCN(Cc3nc4ccc(C)cc4o3)CC2)c2cccc(F)c2)cc1 (centres undefined) | 52%
Cc1ccc2nc(CN3CCN(C(=O)CC(c4ccc(F)cc4)c4cccc(F)c4)CC3)oc2c1 (centres undefined) | 44.9%
